High-throughput results as filed in PubChem BioAssay.
tim10-1 inh: tim10-1 yeast growth inhibition | inhibition, % at 20 µM | S. cerevisiae tim10-1 ts strain growth, BacTiter-Glo, 24 h | 330,000 tested, 2.2% active;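 active = inhibition of at least 40%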;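 also: mutant grown at 25 °C; 0% = DMSO wells with yeast and 100% = wells holding no yeast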
CHOP UPR activ: apoptotic UPR (CHOP) activation | CHO-CHOP luciferase reporter, luminescence; percent of tunicamycin response over DMSO baseline | activation, % at 10 µM | 330,000 tested, 0.34% active | AID 449763;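 active = at 10 µM dose, activation of 40% or more, normalized to positive control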;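 also: 100% = tunicamycin at 10 µg/mL and 0% = DMSO alone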
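Assay system: CHO cells with stable CHOP pathway luciferase reporter; Buffer or medium: F12 plus 10% serum; Times: 16-18 h cell attachment, then 6 h compound exposure, 37 °C; Signal: luciferase luminescence; Read-out basis: percent activation relative to tunicamycin control; Control set: tunicamycin high control, DMSO low control.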
tim23-1 inh: tim23-1 yeast growth inhibition. S. cerevisiae tim23-1 growth, BacTiter-Glo luminescence, 24 h. inhibition, % at 20 µM. 330,000 tested, 1.3% active. AID 463212;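 active = growth inhibition of the mutant yeast at or above 50%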;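 also: temperature-sensitive mutant grown at 25 °C; plate controls were DMSO-treated mutant yeast for no effect and medium wells lacking yeast for full effect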
XBP1 UPR activ: adaptive UPR (XBP1) activation; CHO-XBP1 luciferase reporter, IRE1-XBP1 UPR activation, luminescence; percent of tunicamycin response, DMSO as zero; activation, % at 20 µM; 330,000 tested, 0.33% active; AID 463104;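 active = versus positive control, 20 µM dose yields 30% or more activation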;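 also: 100% = tunicamycin at 10 µg/mL and 0% = DMSO only wells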
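Material: CHO-XBP1 cells stably carrying IRE1-XBP1-driven luciferase reporter / Amount: 1000 cells per well / Compound: 20 µM, 1% DMSO / Times: 6 h treatment, 37 °C / Detection: luciferase luminescence / Measure: % activation of reporter signal versus tunicamycin and DMSO controls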
TIM10 inh: TIM10 yeast growth inhibition; S. cerevisiae TIM10 strain growth, BacTiter-Glo luminescence, 24 h; inhibition, % at 10 µM; 330,000 tested, 1.4% active;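 active = inhibition of 40% or more at the single tested concentration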;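 also: wild-type TIM10 isogenic control strain grown at permissive 25 °C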
tim10-1 conf: confirmation of tim10-1 mutant yeast growth inhibitors. shares compounds with tim10-1 inh. S. cerevisiae tim10-1 ts strain growth, BacTiter-Glo, 24 h. inhibition, % at 20 µM. 7,400 tested, 56% active. AID 463213;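 active = inhibition of yeast growth at or above a set limit in either of two repeat tests at 20 µM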;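 also: tim10-1 mutant grown at permissive 25 °C to find synthetic lethal compounds; 0% = DMSO yeast wells and 100% = medium wells without yeast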
tim10 confirm: TIM10 yeast growth inhibition, confirmed. AID 463215. shares compounds with TIM10 inh. 4,600 tested, 63% active. inhibition, % at 10 µM. S. cerevisiae tim10 strain growth, BacTiter-Glo luminescence, 24 h;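 active = inhibition of yeast growth at or above a set limit in either of two replicates at 10 µM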;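 also: this counterscreen used the strain with wild-type TIM10; 0% = yeast with DMSO and 100% = medium wells lacking yeast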
tim23-1 conf: confirmation of tim23-1 mutant yeast growth inhibitors | S. cerevisiae tim23-1 growth, BacTiter-Glo luminescence, 24 h | inhibition, % at 20 µM | shares compounds with tim23-1 inh | AID 463218 | 4,400 tested, 83% active;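 active = inhibition above about 39% in either of two replicate wells at 20 µM, limit read from the data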;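 also: temperature-sensitive tim23-1 mutant grown at 25 °C; 0% = DMSO wells with yeast and 100% = medium wells without yeast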
* hit, by the source's call; · = not tested or not shown. A selection: hits, their analogues and other compounds. The true share with any hit is near 3.9%.

SMILES	tim10-1 inh	CHOP UPR activ	tim23-1 inh	XBP1 UPR activ	TIM10 inh	tim10-1 conf	tim10 confirm	tim23-1 conf
S=C(NCc1ccccc1)NCc1cccc(Cl)c1	31	2	41	0	22	·	·	·
CC1C/C(=C/c2ccccn2)C(=O)/C(=C/c2ccccn2)C1 (stereo not drawn)	67*	14	65*	-6	67*	66*	71*	82*
Cc1ccc(CNC(=O)c2nnn(CC(=O)Nc3cccc(C)c3C)c2N)cc1	22	1	8	-3	9	·	·	·
O=C(Nc1nnc(C2CC2)s1)c1ccco1	5	3	17	3	17	·	·	·
C=Cc1ccc(N=Cc2c(O)ccc3ccccc23)cc1	27	4	49	0	17	·	·	·
COc1ccc(C(=O)/C=C2/C(=O)Nc3ccccc32)cc1OC	64*	48*	80*	-2	76*	65*	73*	57*
COc1ccc(C(=O)NC(=S)NC(C)(C)C)cc1Br	40*	2	64*	3	60*	47*	53*	77*
Cc1ccccc1NC(=S)NCc1ccc2[nH]c3c(c2c1)CCCC3	49*	-1	56*	-2	47*	30	43*	48*
O=C(ONC1=NCCCCC1)c1ccc(Cl)cc1	52*	4	61*	0	87*	38*	84*	41*
C=CCOc1ccc(C2/C(=C(\O)c3ccc4c(c3)CC(C)O4)C(=O)C(=O)N2CCN2CCOCC2)cc1OCC (stereo not drawn)	-8	-1	16	-1	3	·	·	·
CC1CN(C(=O)CCC(=O)NCCCN2CCN(Cc3ccccc3)CC2)c2cc(Cl)ccc2O1 (stereo not drawn)	-3	2	-14	1	3	·	·	·
O=C(O/N=C1\C(=O)N(c2ccccc2)c2ccccc21)C1CC1	47*	0	69*	0	40	44*	·	64*
Cc1cccc(-n2ccc(=O)c(C(=O)Nc3ccc(S(=O)(=O)N4CCOCC4)cc3)n2)c1	8	-1	-3	-4	7	·	·	·
Cc1nc2ccccc2c(=O)n1/N=C/c1ccc([N+](=O)[O-])o1	53*	38	71*	6	50*	75*	68*	73*
CC(C)Cn1nc(C(=O)Nc2nnc(C3CC3)s2)c2ccccc2c1=O	47*	2	52*	4	20	29*	·	41*
CCN1CCN(C(=O)CCn2c(=O)c3cccn3c3cccnc32)CC1	-5	-2	-7	-3	-10	·	·	·
Cc1ccc(S(=O)(=O)N2CCC(NC(=O)c3cccc(C)c3)CC2)cc1	10	-1	10	-1	-16	·	·	·
CC1CCCCC1NC(=O)/C(C#N)=C/c1ccccc1F (stereo not drawn)	89*	12	84*	15	85*	87*	88*	84*
CCOc1ccc2c(c1)C(c1cccs1)=NNC(c1cccnc1)=N2	-4	-2	27	3	19	·	·	·
CCN(CC)CCN(C(=O)c1ccc([N+](=O)[O-])cc1)c1nc2ccc(OC)cc2s1	-1	1	-3	-1	-15	·	·	·
CCCCOC(=O)n1c(=O)oc2cc(S(=O)(=O)N3CCCCC3)ccc21	40*	1	52*	-1	43*	39*	23	55*
O=C(Nc1cc(Cl)ccc1N1CCOCC1)c1cccnc1Cl	-7	0	12	-2	16	·	·	·
COc1ccccc1Sc1nc(-c2ccccn2)ncc1OC	19	1	15	3	-11	·	·	·
CCC(C)c1ccc(OCC(=O)Nc2ccc(CN3CCOCC3)cc2)cc1 (stereo not drawn)	-3	1	20	-3	-30	·	·	·
COc1ccc2sc3ccccc3c(=O)c2c1OC	41*	1	58*	-1	52*	57*	50*	64*
